Measured values reported in ChEMBL document CHEMBL1143911, “Studies on quinones. Part 42: Synthesis of furylquinone and hydroquinones with antiproliferative activity against human tumor cell lines” (2008).

Tests used:
Type in all cases: functional
NCI-H460 = assay: Cytotoxicity against human NCI-H460 cells after 48 hrs; settings: NCI-H460, 48 h
Summary of the method: (§1)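 Adherent cells kept in RPMI-1640 with 5% heat-inactivated FBS, 2 mM glutamine and 50 µg/mL gentamycin at 37 °C, 5% CO2. Plated at 7.5 × 10⁴ cells/mL, attached overnight, then given five concentrations (maximum 150 µM; DMSO stocks diluted in medium) for 48 h. Fixed in situ, SRB-stained, absorbance at 492 nm. GI50 (50% inhibition of net growth) taken from dose–response curves.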

SF-268 = assay: Cytotoxicity against human SF268 cells after 48 hrs; settings: SF-268, 48 h
Summary of the method: as §1, with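 “1.5” for “7.5”, “10⁵” for “10⁴”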

MCF7 = assay: Cytotoxicity against human MCF7 cells after 48 hrs; settings: MCF7, 48 h
Summary of the method: as §1, with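 “1.5” for “7.5”, “10⁵” for “10⁴”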

SMILES	GI50 (NCI-H460) [µM]	GI50 (SF-268) [µM]	GI50 (MCF7) [µM]
CN(C)/N=C/c1ccc(C2=CC(=O)C=CC2=O)o1	148	100	33.5
CN(C)/N=C/c1ccc(C2=C(Cl)C(=O)c3ccccc3C2=O)o1	10.9	9.3	8.1
CN(C)/N=C/c1ccc(-c2c(O)ccc(O)c2C=O)o1	93	38.3	29.4
O=Cc1c(O)ccc(O)c1Cl	122	18.8	15.6
O=Cc1ccc(-c2c(O)ccc(O)c2C=O)o1	80.2	35.8	20.3
CN(C)/N=C/c1ccc(C2=CC(=O)c3ccccc3C2=O)o1	6.8	6.5	7.7
CCCCSc1c(O)ccc(O)c1C(C)=O	63.3	27.5	29.2
COC1=CC(=O)C(c2ccc(/C=N/N(C)C)o2)=CC1=O	27.2	9.1	8.2
COc1cccc2c1C(=O)c1c(O)c3c(c(O)c1C2=O)C[C@@](O)(C(=O)CO)C[C@@H]3O[C@H]1C[C@H](N)[C@H](O)[C@H](C)O1 [DOXORUBICIN]	0.094	0.093	0.0428
